Source: ChEMBL document CHEMBL4257579, “Analogs of penfluridol as chemotherapeutic agents with reduced central nervous system activity” (Bioorg Med Chem Lett, 2018)

Key:
[1] = target: T1, 5-hydroxytryptamine receptor 7 (Homo sapiens, UniProt P34969); experiment: Displacement of [3H]LSD from human 5-HT7A receptor expressed in HEK cells by radioligand binding assay relative to control; format: cell-based
[2] = target: 5-hydroxytryptamine receptor 1D (Homo sapiens, UniProt P28221); experiment: Displacement of [3H]5-CT from human 5-HT1D receptor expressed in HEK293T cells by radioligand binding assay; format: cell-based
5-hydroxytryptamine receptor 1D, sequence (P28221 whole entry): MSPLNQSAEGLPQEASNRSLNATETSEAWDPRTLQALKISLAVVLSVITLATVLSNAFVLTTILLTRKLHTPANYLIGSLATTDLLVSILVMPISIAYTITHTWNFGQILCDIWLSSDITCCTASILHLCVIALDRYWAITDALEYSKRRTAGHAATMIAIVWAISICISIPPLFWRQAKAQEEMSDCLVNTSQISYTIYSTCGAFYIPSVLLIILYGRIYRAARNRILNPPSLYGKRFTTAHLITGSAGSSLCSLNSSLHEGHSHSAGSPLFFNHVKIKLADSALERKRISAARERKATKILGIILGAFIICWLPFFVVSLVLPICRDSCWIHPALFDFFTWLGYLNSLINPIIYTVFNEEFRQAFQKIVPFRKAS

[3] = target: 5-hydroxytryptamine receptor 6 (Homo sapiens, UniProt P50406); experiment: Displacement of [3H]LSD from human 5-HT6 receptor expressed in HEK cells by radioligand binding assay; format: cell-based
5-hydroxytryptamine receptor 6, sequence (P50406 whole entry): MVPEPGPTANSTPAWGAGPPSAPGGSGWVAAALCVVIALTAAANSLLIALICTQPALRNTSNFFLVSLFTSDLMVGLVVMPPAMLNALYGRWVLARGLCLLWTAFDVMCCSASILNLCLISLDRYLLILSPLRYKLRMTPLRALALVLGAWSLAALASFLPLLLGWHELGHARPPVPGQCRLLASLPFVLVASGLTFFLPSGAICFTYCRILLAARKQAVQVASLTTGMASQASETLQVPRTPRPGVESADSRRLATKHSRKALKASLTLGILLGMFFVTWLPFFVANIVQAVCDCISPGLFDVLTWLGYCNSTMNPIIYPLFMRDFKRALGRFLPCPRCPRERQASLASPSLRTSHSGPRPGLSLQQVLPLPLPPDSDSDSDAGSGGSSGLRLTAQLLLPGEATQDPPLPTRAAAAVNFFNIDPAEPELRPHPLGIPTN

NIH3T3 = experiment: Cytotoxicity against mouse NIH/3T3 cells assessed as reduction in cell viability after 48 hrs by MTT assay; format: cell-based; conditions: NIH3T3, 48 h
Outline: (§1)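 Cells exposed to compounds; viability read at 24, 48 and 72 h. Every experiment run in triplicate.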

[4] = tested on: Lewis lung carcinoma cell line; experiment: Cytotoxicity against mouse LLC cells harboring […] assessed as reduction in cell viability after 48 hrs by MTT assay; format: functional, cell-based; outline: as §1
[5] = target: T1, 5-hydroxytryptamine receptor 7; experiment: Displacement of [3H]LSD from human 5-HT7A receptor expressed in HEK cells by radioligand binding assay; format: cell-based
MDA-MB-231 [6] = experiment: Cytotoxicity against human MDA-MB-231 cells assessed as reduction in cell viability after 48 hrs by MTT assay; format: functional, cell-based; conditions: MDA-MB-231, 48 h; outline: as §1
[7] = target: 5-hydroxytryptamine receptor 2B (Homo sapiens, UniProt P41595); experiment: Displacement of [3H]LSD from human 5-HT2B receptor expressed in HEK cells by radioligand binding assay relative to control; format: cell-based; design: concentration or dose not given beside the values; conditions: concentration not given here
[8] = target: Kappa-type opioid receptor (Homo sapiens, UniProt P41145); experiment: Displacement of [3H]U69593 from KOR (unknown origin) expressed in HEK cells by radioligand binding assay relative to control; format: cell-based; design: concentration or dose not given beside the values; conditions: concentration not given here
Kappa-type opioid receptor, sequence (P41145 whole entry): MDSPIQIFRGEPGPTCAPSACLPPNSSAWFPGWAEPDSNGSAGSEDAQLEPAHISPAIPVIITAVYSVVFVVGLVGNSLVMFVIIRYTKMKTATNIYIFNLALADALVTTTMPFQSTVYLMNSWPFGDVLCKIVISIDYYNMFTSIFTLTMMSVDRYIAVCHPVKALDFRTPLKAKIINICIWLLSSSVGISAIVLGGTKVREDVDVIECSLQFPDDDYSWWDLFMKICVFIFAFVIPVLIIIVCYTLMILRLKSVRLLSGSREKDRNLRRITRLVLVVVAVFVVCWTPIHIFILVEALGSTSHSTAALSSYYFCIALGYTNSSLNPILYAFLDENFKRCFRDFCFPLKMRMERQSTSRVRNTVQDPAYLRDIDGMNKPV

[9] = target: 5-hydroxytryptamine receptor 2A (Homo sapiens, UniProt P28223); experiment: Displacement of [3H]Ketanserin from 5-HT2A receptor (unknown origin) by radioligand binding assay relative to control; design: concentration or dose not given beside the values; conditions: concentration not given here
5-hydroxytryptamine receptor 2A, sequence (P28223 whole entry): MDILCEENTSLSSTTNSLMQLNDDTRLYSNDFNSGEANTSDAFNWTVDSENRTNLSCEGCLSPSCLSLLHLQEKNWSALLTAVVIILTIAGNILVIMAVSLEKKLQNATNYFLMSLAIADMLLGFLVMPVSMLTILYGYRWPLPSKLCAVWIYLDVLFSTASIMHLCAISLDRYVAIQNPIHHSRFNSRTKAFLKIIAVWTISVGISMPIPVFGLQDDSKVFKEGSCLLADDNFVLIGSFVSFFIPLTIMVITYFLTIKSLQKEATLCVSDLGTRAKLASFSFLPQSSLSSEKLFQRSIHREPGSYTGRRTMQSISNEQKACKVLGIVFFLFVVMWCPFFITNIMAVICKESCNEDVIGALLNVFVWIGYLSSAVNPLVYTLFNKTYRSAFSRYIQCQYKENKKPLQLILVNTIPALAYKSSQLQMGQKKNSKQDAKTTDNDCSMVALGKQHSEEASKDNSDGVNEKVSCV

Mu-type opioid receptor = Mu-type opioid receptor (Homo sapiens, UniProt P35372); experiment: Displacement of [3H]DAMGO from human MOR expressed in HEK cells by radioligand binding assay relative to control; format: cell-based; design: concentration or dose not given beside the values; conditions: concentration not given here
[10] = tested on: Lewis lung carcinoma cell line; experiment: Cytotoxicity against mouse LLC cells harboring […] assessed as reduction in cell viability after 24 hrs by MTT assay; format: functional, cell-based; outline: as §1
[11] = target: T2, D(4) dopamine receptor (Homo sapiens) (UniProt P21917); experiment: Displacement of [3H]N-methylspiperone from human dopamine D4 receptor by radioligand binding assay relative to control; design: concentration or dose not given beside the values; conditions: concentration not given here
T2 sequence (whole entry): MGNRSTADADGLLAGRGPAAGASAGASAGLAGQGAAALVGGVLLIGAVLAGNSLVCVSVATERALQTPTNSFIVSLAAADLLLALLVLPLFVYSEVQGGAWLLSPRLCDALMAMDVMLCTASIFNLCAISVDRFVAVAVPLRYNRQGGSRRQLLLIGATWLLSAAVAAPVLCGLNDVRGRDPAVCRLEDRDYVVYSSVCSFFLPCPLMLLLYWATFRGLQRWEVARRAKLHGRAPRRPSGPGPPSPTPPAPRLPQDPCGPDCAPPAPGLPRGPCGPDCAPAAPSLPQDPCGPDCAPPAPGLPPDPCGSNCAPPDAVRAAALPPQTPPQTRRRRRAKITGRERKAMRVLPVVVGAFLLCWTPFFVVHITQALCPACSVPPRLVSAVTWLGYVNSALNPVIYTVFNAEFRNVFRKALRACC

D(4) dopamine receptor = target: T3, D(4) dopamine receptor (Homo sapiens, UniProt P21917); experiment: Displacement of [3H]N-methylspiperone from human dopamine D4 receptor by radioligand binding assay
T3 sequence (P21917 whole entry): T2 sequence (whole entry)

D(1B) dopamine receptor = D(1B) dopamine receptor (Homo sapiens, UniProt P21918); experiment: Displacement of [3H]SCH23390 from human dopamine D5 receptor expressed in HEK293T cells by radioligand binding assay; format: cell-based
D(1B) dopamine receptor, sequence (P21918 whole entry): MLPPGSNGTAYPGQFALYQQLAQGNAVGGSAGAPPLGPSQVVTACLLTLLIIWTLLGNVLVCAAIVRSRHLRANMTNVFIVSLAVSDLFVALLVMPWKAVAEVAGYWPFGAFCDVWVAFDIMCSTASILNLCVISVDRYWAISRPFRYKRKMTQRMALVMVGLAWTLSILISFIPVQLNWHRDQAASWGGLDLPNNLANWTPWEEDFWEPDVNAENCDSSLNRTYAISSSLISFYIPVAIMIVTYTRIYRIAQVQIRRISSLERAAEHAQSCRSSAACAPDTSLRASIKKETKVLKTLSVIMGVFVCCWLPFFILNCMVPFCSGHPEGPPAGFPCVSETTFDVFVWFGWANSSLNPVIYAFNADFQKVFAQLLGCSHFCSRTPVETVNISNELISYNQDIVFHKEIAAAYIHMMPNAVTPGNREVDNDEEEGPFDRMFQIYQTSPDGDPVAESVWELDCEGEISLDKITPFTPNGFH

D(1A) dopamine receptor = D(1A) dopamine receptor (Homo sapiens, UniProt P21728); experiment: Displacement of [3H]SCH23390 from human dopamine D1 receptor expressed in HEK293T cells by radioligand binding assay; format: cell-based
D(1A) dopamine receptor, sequence (P21728 whole entry): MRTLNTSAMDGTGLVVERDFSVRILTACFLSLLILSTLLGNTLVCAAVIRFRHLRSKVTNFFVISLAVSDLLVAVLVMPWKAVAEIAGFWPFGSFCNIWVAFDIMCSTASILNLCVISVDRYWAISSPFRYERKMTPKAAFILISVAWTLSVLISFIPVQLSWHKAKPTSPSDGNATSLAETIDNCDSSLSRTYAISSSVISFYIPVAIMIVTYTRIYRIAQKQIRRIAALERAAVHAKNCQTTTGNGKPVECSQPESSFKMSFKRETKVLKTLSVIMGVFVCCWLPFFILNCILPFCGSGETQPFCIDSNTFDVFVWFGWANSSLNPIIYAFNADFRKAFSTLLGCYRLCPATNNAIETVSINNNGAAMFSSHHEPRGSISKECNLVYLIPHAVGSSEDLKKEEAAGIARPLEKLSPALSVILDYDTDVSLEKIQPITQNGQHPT

D(2) dopamine receptor = D(2) dopamine receptor (Homo sapiens, UniProt P14416); experiment: Displacement of [3H]N-methylspiperone from human dopamine D2 receptor expressed in stable fibroblast cells by radioligand binding assay; format: cell-based
D(2) dopamine receptor, sequence (P14416 whole entry): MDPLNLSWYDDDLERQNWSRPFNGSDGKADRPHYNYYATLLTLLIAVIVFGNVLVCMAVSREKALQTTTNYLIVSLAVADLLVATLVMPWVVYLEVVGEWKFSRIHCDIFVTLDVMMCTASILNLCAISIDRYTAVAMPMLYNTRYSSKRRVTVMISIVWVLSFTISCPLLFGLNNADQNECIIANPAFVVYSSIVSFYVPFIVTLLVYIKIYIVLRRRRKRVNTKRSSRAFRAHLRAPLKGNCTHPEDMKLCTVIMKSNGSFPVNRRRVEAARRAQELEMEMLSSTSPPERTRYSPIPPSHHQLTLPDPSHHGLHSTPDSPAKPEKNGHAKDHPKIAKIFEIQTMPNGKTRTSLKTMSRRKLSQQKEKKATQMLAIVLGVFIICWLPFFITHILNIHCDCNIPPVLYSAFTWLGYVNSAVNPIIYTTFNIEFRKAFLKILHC

MDA-MB-231 [12] = experiment: Cytotoxicity against human MDA-MB-231 cells assessed as reduction in cell viability after 72 hrs by MTT assay; format: functional, cell-based; conditions: MDA-MB-231, 72 h; outline: as §1
[13] = target: T4, 5-hydroxytryptamine receptor 1A (Homo sapiens) (UniProt P08908); experiment: Displacement of [3H]-Way100635 from human 5HT1A receptor expressed in stable CHO cell membranes by radioligand binding assay relative to control; design: concentration or dose not given beside the values; conditions: concentration not given here
T4 sequence (whole entry): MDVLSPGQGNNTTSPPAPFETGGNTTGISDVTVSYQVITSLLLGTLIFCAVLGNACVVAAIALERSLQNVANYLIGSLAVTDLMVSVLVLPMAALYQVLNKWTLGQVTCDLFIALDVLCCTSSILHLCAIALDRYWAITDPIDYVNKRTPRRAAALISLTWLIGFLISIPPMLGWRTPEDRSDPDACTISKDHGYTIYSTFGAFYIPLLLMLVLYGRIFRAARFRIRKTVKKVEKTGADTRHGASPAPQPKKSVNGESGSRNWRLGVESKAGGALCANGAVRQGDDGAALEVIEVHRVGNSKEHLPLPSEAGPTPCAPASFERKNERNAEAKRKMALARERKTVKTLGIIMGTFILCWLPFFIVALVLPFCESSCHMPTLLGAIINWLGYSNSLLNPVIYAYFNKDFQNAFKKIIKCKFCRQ

[14] = target: Delta-type opioid receptor (Homo sapiens, UniProt P41143); experiment: Displacement of [3H]DADLE from human DOR expressed in HEK cells by radioligand binding assay; format: cell-based
Delta-type opioid receptor, sequence (P41143 whole entry): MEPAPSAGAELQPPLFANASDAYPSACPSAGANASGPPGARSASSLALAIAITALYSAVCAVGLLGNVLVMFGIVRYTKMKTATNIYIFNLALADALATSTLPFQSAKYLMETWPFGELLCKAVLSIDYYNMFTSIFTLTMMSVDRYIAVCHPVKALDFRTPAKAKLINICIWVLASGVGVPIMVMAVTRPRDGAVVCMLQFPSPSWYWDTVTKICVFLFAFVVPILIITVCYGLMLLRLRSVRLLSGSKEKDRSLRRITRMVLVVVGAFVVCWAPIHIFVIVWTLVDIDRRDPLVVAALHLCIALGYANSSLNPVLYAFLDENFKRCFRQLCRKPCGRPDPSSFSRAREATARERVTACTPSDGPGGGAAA

Histamine H2 receptor = Histamine H2 receptor (Homo sapiens, UniProt P25021); experiment: Displacement of [3H]Cimetidine from human H2 receptor expressed in HEK cells by radioligand binding assay; format: cell-based
Histamine H2 receptor, sequence (P25021 whole entry): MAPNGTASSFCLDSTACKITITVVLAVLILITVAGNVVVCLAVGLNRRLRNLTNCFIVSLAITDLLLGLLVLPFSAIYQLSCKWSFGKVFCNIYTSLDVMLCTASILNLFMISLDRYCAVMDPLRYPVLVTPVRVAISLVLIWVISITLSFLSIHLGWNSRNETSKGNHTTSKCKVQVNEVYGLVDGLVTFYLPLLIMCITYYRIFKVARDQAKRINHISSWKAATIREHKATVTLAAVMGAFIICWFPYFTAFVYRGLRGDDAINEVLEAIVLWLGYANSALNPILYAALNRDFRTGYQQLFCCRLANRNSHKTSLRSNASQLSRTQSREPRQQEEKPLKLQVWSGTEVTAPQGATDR

Histamine H1 receptor = Histamine H1 receptor (Homo sapiens, UniProt P35367); experiment: Displacement of [3H]Pyrilamine from human H1 receptor expressed in HEK cells by radioligand binding assay; format: cell-based
Histamine H1 receptor, sequence (P35367 whole entry): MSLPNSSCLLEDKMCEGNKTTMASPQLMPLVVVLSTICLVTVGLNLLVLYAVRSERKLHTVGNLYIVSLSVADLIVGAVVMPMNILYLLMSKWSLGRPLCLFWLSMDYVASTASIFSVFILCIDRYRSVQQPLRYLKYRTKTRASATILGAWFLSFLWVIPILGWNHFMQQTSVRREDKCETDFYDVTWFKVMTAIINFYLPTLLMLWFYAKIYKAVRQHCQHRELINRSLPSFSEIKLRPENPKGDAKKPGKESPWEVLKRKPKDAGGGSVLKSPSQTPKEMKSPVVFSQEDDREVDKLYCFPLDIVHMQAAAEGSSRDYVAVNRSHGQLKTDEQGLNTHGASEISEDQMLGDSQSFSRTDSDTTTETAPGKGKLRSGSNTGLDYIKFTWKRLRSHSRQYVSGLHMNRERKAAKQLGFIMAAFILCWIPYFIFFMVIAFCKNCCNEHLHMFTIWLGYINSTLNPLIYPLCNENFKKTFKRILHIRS

Mus musculus [15] = experiment: Toxicity in C57BL/6J mouse assessed as increase in glutamate dehydrogenase level at 5 mg/kg, ip treated daily for 7 consecutive days measured after 24 hrs post last dose […]; format: organism-based; conditions: in vivo
Outline: (§2)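 Female C57BL6 mice given 5 mg/kg i.p. daily for 7 days; blood taken at sacrifice 24 h after last dose for clinical chemistry panel: electrolytes, minerals, total protein, albumin, globulin, A/G ratio, BUN, ALT, AST, GLDH, cholestasis markers, ALP, bilirubin, amylase, creatine kinase.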

Mus musculus [16] = experiment: Toxicity in C57BL/6J mouse assessed as decrease in blood urea nitrogen level at 5 mg/kg, ip treated daily for 7 consecutive days measured after 24 hrs post last dose […]; conditions: in vivo
Mus musculus [17] = experiment: Toxicity in C57BL/6J mouse assessed as reduction in alkaline phosphatase level at 5 mg/kg, ip treated daily for 7 consecutive days measured after 24 hrs post last dose […]; format: organism-based; conditions: in vivo; outline: as §2

T1 sequence (P34969 whole entry): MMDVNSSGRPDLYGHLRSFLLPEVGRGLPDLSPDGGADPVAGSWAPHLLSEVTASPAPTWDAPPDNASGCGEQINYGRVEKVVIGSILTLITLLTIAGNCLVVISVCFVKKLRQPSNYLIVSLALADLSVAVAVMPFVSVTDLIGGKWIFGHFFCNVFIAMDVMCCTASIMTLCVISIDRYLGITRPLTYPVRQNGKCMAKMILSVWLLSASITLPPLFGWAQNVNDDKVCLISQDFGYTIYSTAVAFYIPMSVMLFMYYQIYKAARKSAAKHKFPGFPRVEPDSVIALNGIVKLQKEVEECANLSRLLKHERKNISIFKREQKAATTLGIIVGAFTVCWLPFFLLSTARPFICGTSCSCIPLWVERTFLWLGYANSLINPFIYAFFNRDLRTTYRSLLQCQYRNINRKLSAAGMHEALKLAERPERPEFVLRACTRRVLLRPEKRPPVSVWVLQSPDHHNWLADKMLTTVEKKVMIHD

## OC1(c2ccc(Cl)c(C(F)(F)F)c2)CCN(CCCC(c2ccccc2)c2ccccc2)CC1
[1]
  inhibition (INH): 82.1%
[2]; read-out: Ki
  Ki: 0.628 µM
[3]
  Ki: 1.69 µM
NIH3T3
  IC50: 12 µM
[4]
  IC50: 6.6 µM
[5]
  Ki: 0.326 µM
MDA-MB-231 [6]
  IC50: 8.7 µM
[7]
  inhibition: 92.5%
[8]
  inhibition: 98%
[9]
  inhibition: 94.3%
Mu-type opioid receptor
  inhibition: 90.3%
[10]
  IC50: 11.4 µM
[11]
  inhibition: 98.9%
D(4) dopamine receptor
  Ki: 0.058 µM
D(1B) dopamine receptor
  Ki: 0.121 µM
D(1A) dopamine receptor
  Ki: 0.135 µM
D(2) dopamine receptor
  Ki: 0.038 µM
MDA-MB-231 [12]
  IC50: 8.4 µM
[13]
  inhibition: 97.2%
[14]; read-out: Ki
  Ki: 1.53 µM
Histamine H2 receptor; read-out: Ki
  Ki: 0.278 µM

## OC1(c2ccc(Cl)c(C(F)(F)F)c2)CCN(CCCCCc2ccc(F)cc2)CC1
[1]
  inhibition (INH): 75.9%
[2]; read-out: Ki
  Ki: 4.43 µM
NIH3T3
  IC50: 11.8 µM
[4]
  IC50: 11.9 µM
[5]
  Ki: 1.12 µM
MDA-MB-231 [6]
  IC50: 11.9 µM
Histamine H1 receptor; read-out: Ki
  Ki: 0.718 µM
[8]
  inhibition: 78.3%
[9]
  inhibition: 68.5%
Mu-type opioid receptor
  inhibition: 86.2%
[10]
  IC50: 26.9 µM
[11]
  inhibition: 89.2%
D(4) dopamine receptor
  Ki: 0.132 µM
D(2) dopamine receptor
  Ki: 0.46 µM
MDA-MB-231 [12]
  IC50: 9.8 µM
[13]
  inhibition: 77.2%
[14]
  Ki: Not Active
Histamine H2 receptor; read-out: Ki
  Ki: 0.401 µM

## OC1(c2ccc(Cl)c(C(F)(F)F)c2)CCN(CCCN(c2ccc(F)cc2)c2ccc(F)cc2)CC1
[1]
  inhibition (INH): 85.9%
[2]; read-out: Ki
  Ki: 0.752 µM
[3]
  Ki: 1.68 µM
NIH3T3
  IC50: 5.6 µM
[4]
  IC50: 5.7 µM
[5]
  Ki: 1.57 µM
MDA-MB-231 [6]
  IC50: 5 µM
[7]
  inhibition: 95.5%
Histamine H1 receptor; read-out: Ki
  Ki: 0.814 µM
[8]
  inhibition: 69.8%
[9]
  inhibition: 94.6%
Mu-type opioid receptor
  inhibition: 97.4%
[10]
  IC50: 7 µM
[11]
  inhibition: 76.5%
D(4) dopamine receptor
  Ki: 0.025 µM
D(1B) dopamine receptor
  Ki: 0.437 µM
D(1A) dopamine receptor
  Ki: 0.3 µM
D(2) dopamine receptor
  Ki: 0.148 µM
MDA-MB-231 [12]
  IC50: 3.5 µM
[13]
  inhibition: 94.2%
[14]; read-out: Ki
  Ki: 1.56 µM
Histamine H2 receptor; read-out: Ki
  Ki: 0.252 µM

## OC1(c2ccc(Cl)c(C(F)(F)F)c2)CCN(CCCCN(c2ccc(F)cc2)c2ccc(F)cc2)CC1
[1]
  inhibition (INH): 57.1%
[2]; read-out: Ki
  Ki: 1.07 µM
[3]
  Ki: 1.67 µM
NIH3T3
  IC50: 11.6 µM
[4]
  IC50: 10.6 µM
[5]
  Ki: 0.812 µM
MDA-MB-231 [6]
  IC50: 11.5 µM
[7]
  inhibition: 82.4%
Histamine H1 receptor
  Ki: Not Active
[8]
  inhibition: 70.3%
[9]
  inhibition: 92.6%
Mu-type opioid receptor
  inhibition: 61.5%
[10]
  IC50: 10.8 µM
[11]
  inhibition: 86.1%
D(4) dopamine receptor
  Ki: 10 µM
D(1B) dopamine receptor
  Ki: 0.744 µM
D(1A) dopamine receptor
  Ki: 10 µM
D(2) dopamine receptor
  Ki: 0.55 µM
MDA-MB-231 [12]
  IC50: 9.2 µM
[13]
  inhibition: 82.2%
[14]; read-out: Ki
  Ki: 10 µM
Histamine H2 receptor
  Ki: Not Active

## OC1(c2ccc(Cl)c(C(F)(F)F)c2)CCN(CCCC(c2ccc(F)cc2)c2ccc(F)cc2)CC1 [PENFLURIDOL]
[1]
  inhibition (INH): 98.4%
[2]; read-out: Ki
  Ki: 3.56 µM
NIH3T3
  IC50: 6.09 µM
[4]
  IC50: 4.2 µM
[5]
  Ki: 0.28 µM
MDA-MB-231 [6]
  IC50: 5 µM
[7]
  inhibition: 97.3%
[8]
  inhibition: 94.6%
[9]
  inhibition: 95.2%
Mu-type opioid receptor
  inhibition: 87%
Mus musculus [15]
  Activity: Toxic
[10]
  IC50: 6 µM
Mus musculus [16]
  Activity: Toxic
[11]
  inhibition: 77.6%
Mus musculus [17]
  Activity: Toxic
D(1B) dopamine receptor
  Ki: 0.125 µM
D(1A) dopamine receptor
  Ki: 0.147 µM
D(2) dopamine receptor
  Ki: 0.159 µM
MDA-MB-231 [12]
  IC50: 5.1 µM
[13]
  inhibition: 100%
[14]; read-out: Ki
  Ki: 1.71 µM

## OC1(c2ccc(Cl)c(C(F)(F)F)c2)CCN(CCCC=C(c2ccc(F)cc2)c2ccc(F)cc2)CC1
[1]
  inhibition (INH): 78.8%
[2]
  Ki: Not Active
NIH3T3
  IC50: 14.8 µM
[4]
  IC50: 12 µM
[5]
  Ki: 10 µM
MDA-MB-231 [6]
  IC50: 14.9 µM
[7]
  inhibition: 91.8%
Histamine H1 receptor; read-out: Ki
  Ki: 0.718 µM
[8]
  inhibition: 80.9%
[9]
  inhibition: 91.5%
Mu-type opioid receptor
  inhibition: 90.6%
[10]
  IC50: 15.6 µM
[11]
  inhibition: 87.8%
D(4) dopamine receptor
  Ki: 1.64 µM
D(2) dopamine receptor
  Ki: 0.317 µM
MDA-MB-231 [12]
  IC50: 9.6 µM
[13]
  inhibition: 71.2%
Histamine H2 receptor; read-out: Ki
  Ki: 0.526 µM
